Source: ChEMBL document CHEMBL1132237, “Fluorination of 3-(3-(piperidin-1-yl)propyl)indoles and 3-(3-(piperazin-1-yl)propyl)indoles gives selective human 5-HT1D receptor ligands with improved pharmacokinetic profiles” (J Med Chem, 1999)

target: T1, 5-hydroxytryptamine receptor 1B (Homo sapiens, UniProt P28222); test: Displacement of specific [3H]5-HT binding to cloned human 5-hydroxytryptamine 1B receptor expressed in CHO cells; type: cell-based
Outline: (§1)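 Radioligand binding to human 5-HT1D and 5-HT1B receptors stably expressed in CHO cells. Radioligand was used at approximately its KD for each receptor. IC50 values are the logarithmic mean of 2–5 independent determinations, each run in duplicate. Maximum variance from the mean of log(IC50) was 4%. Selectivity is IC50(1B)/IC50(1D).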

T1 sequence (P28222 whole entry): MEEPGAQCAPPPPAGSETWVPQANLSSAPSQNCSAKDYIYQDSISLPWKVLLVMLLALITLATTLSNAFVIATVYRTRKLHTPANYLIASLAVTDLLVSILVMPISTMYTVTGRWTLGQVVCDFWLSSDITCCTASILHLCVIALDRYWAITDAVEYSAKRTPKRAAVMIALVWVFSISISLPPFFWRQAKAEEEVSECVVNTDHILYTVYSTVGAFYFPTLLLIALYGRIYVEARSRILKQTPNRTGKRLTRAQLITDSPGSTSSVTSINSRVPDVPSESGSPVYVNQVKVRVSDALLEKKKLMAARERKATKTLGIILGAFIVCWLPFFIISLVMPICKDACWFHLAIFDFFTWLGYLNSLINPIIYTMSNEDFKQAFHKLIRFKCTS

| SMILES | IC50 [µM] |
| --- | --- |
| F[C@H]1CN(CCCc2c[nH]c3ccc(-n4cnnc4)cc23)CC[C@@H]1NCc1ccccc1C(F)(F)F | 0.17 |
| Fc1ccc(CCC2(F)CCN(CCCc3c[nH]c4ccc(-n5cnnc5)cc34)CC2)cc1 | 0.025 |
| OC(Cc1c[nH]c2ccc(-n3cnnc3)cc12)CN1CCN(Cc2ccccc2)CC1 (stereo unspecified) | 0.36 |
| FC(Cc1c[nH]c2ccc(-n3cnnc3)cc12)CN1CCN(CCc2ccccc2)CC1 (stereo unspecified) | 0.93 |
| CN(Cc1ccccc1)C1CCN(CC(F)(F)Cc2c[nH]c3ccc(-n4cnnc4)cc23)CC1 | 2.1 |
| FC(Cc1c[nH]c2ccc(-n3cnnc3)cc12)CN1CCC(OCc2ccccc2)CC1 (stereo unspecified) | 3 |
| Fc1ccccc1CCC1(F)CCN(CCCc2c[nH]c3ccc(-n4cnnc4)cc23)CC1 | 0.016 |

The next lines start with the values.

| IC50 [µM] | SMILES |
| --- | --- |
| 7.2 | FC(F)(Cc1c[nH]c2ccc(-n3cnnc3)cc12)CN1CCC(COc2ccccc2)CC1 |
| 1.2 | Fc1cccc(CCN2CCN(CC(F)Cc3c[nH]c4ccc(-n5cnnc5)cc34)CC2)c1 (stereo in doubt; 25) |
| 0.3 | F[C@@H]1CN(CCCc2c[nH]c3ccc(-n4cnnc4)cc23)CC[C@@H]1NCc1ccccc1C(F)(F)F |
| 0.0031 | Fc1ccccc1CC1(F)CCN(CCCc2c[nH]c3ccc(-n4cnnc4)cc23)CC1 |
| 0.049 | FC1(CCc2ccccc2)CCN(CCCc2c[nH]c3ccc(-n4cnnc4)cc23)CC1 |
| 0.68 | Fc1cccc(CCN2CCN(C[C@@H](F)Cc3c[nH]c4ccc(-n5cnnc5)cc34)CC2)c1 |
| 5.8 | FC(F)(Cc1c[nH]c2ccc(-n3cnnc3)cc12)CN1CCC(CCc2ccccc2)CC1 |
| 1 | CC(CN1CCN(CC(F)(F)Cc2c[nH]c3ccc(-n4cnnc4)cc23)CC1)c1ccc(F)cc1 (stereo unspecified) |
| 0.54 | Fc1ccc(CCN2CCN(CC(F)Cc3c[nH]c4ccc(-n5cnnc5)cc34)CC2)cc1 (stereo unspecified) |
| 1 | Fc1cccc(CCN2CCN(CC(F)Cc3c[nH]c4ccc(-n5cnnc5)cc34)CC2)c1 (stereo in doubt; 28) [listing 1 of 2 here] |

test system: Rattus norvegicus; test: Oral absorption study in rat plasma obtained from hepatic portal vein after 0.5 hours of administration of 3 mg/kg orally; type: functional, organism-based; set-up: dose 3 mg/kg
Outline: (§2)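 Male Sprague–Dawley rats, fasted overnight and with no surgery, received 3 mg/kg orally as a 0.6 mg/mL solution in PEG 400:5 mM HCl (25:75 v/v). Terminal blood was taken from the heart and hepatic portal vein under isoflurane at 0.5 and 2 h, three rats per time point. Plasma drug was measured by electrospray mass spectrometry. Values are mean ± SEM.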

| SMILES | Plasma concentration [ng/mL] |
| --- | --- |
| c1ccc(CN2CCN(CCCc3c[nH]c4ccc(-n5cnnc5)cc34)CC2)cc1 | 168 |

test system: Rattus norvegicus; test: Oral absorption study in rat plasma obtained from cardiac blood samples after 0.5 hours of administration of 3 mg/kg orally; type: functional, organism-based; set-up: dose 3 mg/kg; outline: as §2

| SMILES | Plasma concentration [ng/mL] |
| --- | --- |
| c1ccc(CN2CCN(CCCc3c[nH]c4ccc(-n5cnnc5)cc34)CC2)cc1 | 42 |

target: T2, 5-hydroxytryptamine receptor 1D (Homo sapiens, UniProt P28221); test: Displacement of specific [3H]5-HT binding to cloned human 5-hydroxytryptamine 1D receptor expressed in CHO cells; type: cell-based; outline: as §1
T2 sequence (P28221 whole entry): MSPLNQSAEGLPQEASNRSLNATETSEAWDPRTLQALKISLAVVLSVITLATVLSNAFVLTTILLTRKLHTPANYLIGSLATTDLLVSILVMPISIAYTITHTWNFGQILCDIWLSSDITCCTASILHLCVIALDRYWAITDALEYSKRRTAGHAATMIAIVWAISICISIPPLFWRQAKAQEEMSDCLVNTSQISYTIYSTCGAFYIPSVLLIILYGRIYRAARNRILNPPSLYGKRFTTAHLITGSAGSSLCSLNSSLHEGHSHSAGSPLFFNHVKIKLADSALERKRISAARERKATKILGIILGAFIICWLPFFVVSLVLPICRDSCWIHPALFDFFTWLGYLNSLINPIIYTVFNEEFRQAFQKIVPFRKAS

| SMILES | IC50 [µM] |
| --- | --- |
| F[C@H]1CN(CCCc2c[nH]c3ccc(-n4cnnc4)cc23)CC[C@@H]1NCc1ccccc1C(F)(F)F | 0.005 |
| Fc1ccc(CCC2(F)CCN(CCCc3c[nH]c4ccc(-n5cnnc5)cc34)CC2)cc1 | 0.001 |
| OC(Cc1c[nH]c2ccc(-n3cnnc3)cc12)CN1CCN(Cc2ccccc2)CC1 (stereo unspecified) | 0.0018 |
| FC(Cc1c[nH]c2ccc(-n3cnnc3)cc12)CN1CCN(CCc2ccccc2)CC1 (stereo unspecified) | 0.0068 |
| CN(Cc1ccccc1)C1CCN(CC(F)(F)Cc2c[nH]c3ccc(-n4cnnc4)cc23)CC1 | 0.035 |
| FC(Cc1c[nH]c2ccc(-n3cnnc3)cc12)CN1CCC(OCc2ccccc2)CC1 (stereo unspecified) | 0.03 |
| c1ccc(CN2CCN(CCCc3c[nH]c4ccc(-n5cnnc5)cc34)CC2)cc1 | 0.00014 |
| Fc1ccccc1CCC1(F)CCN(CCCc2c[nH]c3ccc(-n4cnnc4)cc23)CC1 | 0.0008 |

Next, values leading:

| IC50 [µM] | SMILES |
| --- | --- |
| 0.28 | FC(F)(Cc1c[nH]c2ccc(-n3cnnc3)cc12)CN1CCC(COc2ccccc2)CC1 |
| 0.0035 | Fc1cccc(CCN2CCN(CC(F)Cc3c[nH]c4ccc(-n5cnnc5)cc34)CC2)c1 (stereo in doubt; 25) |
| 0.013 | F[C@@H]1CN(CCCc2c[nH]c3ccc(-n4cnnc4)cc23)CC[C@@H]1NCc1ccccc1C(F)(F)F |
| 0.0001 | Fc1ccccc1CC1(F)CCN(CCCc2c[nH]c3ccc(-n4cnnc4)cc23)CC1 |
| 0.002 | FC1(CCc2ccccc2)CCN(CCCc2c[nH]c3ccc(-n4cnnc4)cc23)CC1 |
| 0.0058 | Fc1cccc(CCN2CCN(C[C@@H](F)Cc3c[nH]c4ccc(-n5cnnc5)cc34)CC2)c1 |
| 0.056 | FC(F)(Cc1c[nH]c2ccc(-n3cnnc3)cc12)CN1CCC(CCc2ccccc2)CC1 |
| 0.0018 | CC(CN1CCN(CC(F)(F)Cc2c[nH]c3ccc(-n4cnnc4)cc23)CC1)c1ccc(F)cc1 (stereo unspecified) |
| 0.0055 | Fc1ccc(CCN2CCN(CC(F)Cc3c[nH]c4ccc(-n5cnnc5)cc34)CC2)cc1 (stereo unspecified) |
| 0.0051 | Fc1cccc(CCN2CCN(CC(F)Cc3c[nH]c4ccc(-n5cnnc5)cc34)CC2)c1 (stereo in doubt; 28) [listing 1 of 2 here] |

target: T1, 5-hydroxytryptamine receptor 1B; test: Agonist-induced [35S]GTP-gamma-S, binding in CHO cells stably transfected with human 5-hydroxytryptamine 1B receptor; type: functional, cell-based
Outline: (§3)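 [35S]GTPγS binding stimulated by agonist, measured in CHO cells stably transfected with the human 5-HT1D or 5-HT1B receptor. EC50 values are the logarithmic mean of 2–3 independent determinations. Maximum variance of individual log(EC50) values from the mean was 4%.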

| EC50 [µM] | SMILES |
| --- | --- |
| 0.81 | Fc1cccc(CCN2CCN(CC(F)Cc3c[nH]c4ccc(-n5cnnc5)cc34)CC2)c1 (stereo in doubt; 25) |

target: Serotonin 1 receptors; 5-HT1B & 5-HT1D (Homo sapiens) (UniProt P28222+P28221); test: Selectivity towards 5-HT1D and to that of 5-HT1B in CHO cells; type: cell-based; outline: as §1

| SMILES | Selectivity |
| --- | --- |
| F[C@H]1CN(CCCc2c[nH]c3ccc(-n4cnnc4)cc23)CC[C@@H]1NCc1ccccc1C(F)(F)F | 34 |
| Fc1ccc(CCC2(F)CCN(CCCc3c[nH]c4ccc(-n5cnnc5)cc34)CC2)cc1 | 25 |
| OC(Cc1c[nH]c2ccc(-n3cnnc3)cc12)CN1CCN(Cc2ccccc2)CC1 (stereo unspecified) | 200 |
| FC(Cc1c[nH]c2ccc(-n3cnnc3)cc12)CN1CCN(CCc2ccccc2)CC1 (stereo unspecified) | 137 |
| CN(Cc1ccccc1)C1CCN(CC(F)(F)Cc2c[nH]c3ccc(-n4cnnc4)cc23)CC1 | 60 |
| FC(Cc1c[nH]c2ccc(-n3cnnc3)cc12)CN1CCC(OCc2ccccc2)CC1 (stereo unspecified) | 100 |
| c1ccc(CN2CCN(CCCc3c[nH]c4ccc(-n5cnnc5)cc34)CC2)cc1 | 79 |
| Fc1ccccc1CCC1(F)CCN(CCCc2c[nH]c3ccc(-n4cnnc4)cc23)CC1 | 20 |

The remaining lines, values ahead:

| Selectivity | SMILES |
| --- | --- |
| 26 | FC(F)(Cc1c[nH]c2ccc(-n3cnnc3)cc12)CN1CCC(COc2ccccc2)CC1 |
| 23 | F[C@@H]1CN(CCCc2c[nH]c3ccc(-n4cnnc4)cc23)CC[C@@H]1NCc1ccccc1C(F)(F)F |
| 25 | FC1(CCc2ccccc2)CCN(CCCc2c[nH]c3ccc(-n4cnnc4)cc23)CC1 |
| 117 | Fc1cccc(CCN2CCN(C[C@@H](F)Cc3c[nH]c4ccc(-n5cnnc5)cc34)CC2)c1 |
| 104 | FC(F)(Cc1c[nH]c2ccc(-n3cnnc3)cc12)CN1CCC(CCc2ccccc2)CC1 |
| 196 | Fc1cccc(CCN2CCN(CC(F)Cc3c[nH]c4ccc(-n5cnnc5)cc34)CC2)c1 (stereo in doubt; 28) [listing 2 of 2 here] |
| 556 | CC(CN1CCN(CC(F)(F)Cc2c[nH]c3ccc(-n4cnnc4)cc23)CC1)c1ccc(F)cc1 (stereo unspecified) |
| 98 | Fc1ccc(CCN2CCN(CC(F)Cc3c[nH]c4ccc(-n5cnnc5)cc34)CC2)cc1 (stereo unspecified) |

target: T2, 5-hydroxytryptamine receptor 1D; test: Agonist-induced [35S]GTP-gamma-S, binding in CHO cells stably transfected with human 5-hydroxytryptamine 1D receptor; type: functional, cell-based; outline: as §3

| EC50 [µM] | SMILES |
| --- | --- |
| 0.0038 | Fc1cccc(CCN2CCN(CC(F)Cc3c[nH]c4ccc(-n5cnnc5)cc34)CC2)c1 (stereo in doubt; 25) |

test system: not listed separately; test: pKa value by potentiometric; type: physicochemical
Outline: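 Potentiometric titration in MeOH–H2O cosolvent with ionic strength set by 0.15 M KCl. Three titrations at different water/cosolvent ratios gave psKa values. Aqueous pKa was obtained by Yasuda–Shedlovsky extrapolation to 100% water, plotting psKa + log[H2O] against 1/ε.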

| SMILES | pKa |
| --- | --- |
| c1ccc(CN2CCN(CCCc3c[nH]c4ccc(-n5cnnc5)cc34)CC2)cc1 | 8.2 |
